PubChem BioAssay AID588696 (Southern Research Specialized Biocontainment Screening …, 2011)
pIC50: −log10 of the molar value. Activity calls are given as the source filed them.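 How the source made its calls: active means inhibition of 30% or more at any tested concentration; inactive means the rest.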

Target: Aspartyl aminopeptidase (Homo sapiens) (UniProt Q9ULA0)
Assay: hM18AAP (DNPEP) peptidase activity blockade – biochemical, QFRET fluorogenic readout, recombinant enzyme, counter-screen for PfM18AAP inhibitor project, dose response (AID 588696)
Conditions: H-Glu-NHMec fluorogenic cleavage
Procedure, shortened: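 Material – recombinant human hM18AAP enzyme · Buffer or medium – pH 7.5 Tris-HCl, 50 mM, plus 2 mM CoCl2, 2% DMSO · Also added – 0.1 mM H-Glu-NHMec substrate · Times – enzyme reaction for 90 min at room temperature · Signal – fluorescence at 370/460 nm · Measure – % inhibition and fitted IC50 · Control set – no-enzyme background wells as low-signal control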

SMILES | pIC50
COc1ccc2c(c1)C(=O)C(N)CC2 (centres undefined) | 4.00
Cc1ccc(-c2nc(-c3ccc(O)c(O)c3)cs2)cc1 | 4.58
O=C1OCCN1CCc1nc(-c2ccc(O)c(O)c2)cs1 | 4.34
CCOc1cccc(-c2nc(-c3ccc(O)c(O)c3)cs2)c1 | 4.67
CCC(C)c1ccc(N)c(O)c1 (centres undefined) | 4.35
CC(C)(C)C(=O)OCc1nc(-c2ccc(O)c(O)c2)cs1 | 4.48
Nc1cc(C(=O)c2ccccc2)ccc1O | 4.36
O=C1c2ccc3c4c(ccc(c24)C(=O)N1O)CC3 | 4.05
Cc1nc(NCCc2ccc(O)c(O)c2)c2c3c(sc2n1)CCC3 | 4.28
Oc1ccc(-c2csc(Cc3cc4ccccc4[nH]3)n2)cc1O | 4.56

Results, then the compound that gave them:

pIC50 | SMILES
4.52 | Oc1ccc(CCNc2cccc3ccccc23)cc1O
4.27 | Oc1ccc(CCNc2cncc3ccccc23)cc1O
4.34 | O=S1(=O)c2ccccc2-c2cc(-c3nc(-c4ccc(O)c(O)c4)[nH]c3-c3ccccc3)ccc21
4.51 | CN(CCc1ccc(O)c(O)c1)c1ccnc2ccccc12
4.38 | Oc1ccc(CCNC(c2ccccc2)c2ccccc2)cc1O
4.14 | Cc1c(-c2ccccc2)[nH]c(-c2ccc(O)c(O)c2)[n+]1O
4.47 | Oc1ccc(CCNc2ccc3ccccc3c2)cc1O

Same assay, conditions: H-Glu-NHMec fluorogenic cleavage, at 50 µM (top of the series)

SMILES | inhibition
COc1ccc(CCNc2ccnc3ccccc23)cc1OC | inactive
O=c1ccc2cc(O)c(O)cc2o1 | inactive
O=C(O)CCCCNc1c2ccccc2nc2ccccc12 | inactive

More lines, now with the values ahead:

inhibition | SMILES
inactive | O=C(O)CCCNc1c2ccccc2nc2ccccc12
inactive | Oc1ccc(CCNc2c3c(nc4ccccc24)CCCC3)cc1O

Same assay, conditions: H-Glu-NHMec fluorogenic cleavage, at 100 µM (top of the series)

SMILES | inhibition
O=c1cc(CO)oc(CN2CCCCC2)c1O | inactive
O=c1cc(CN2CCN(Cc3ccccc3)CC2)c2ccc(O)c(O)c2o1 | inactive
COc1ccc(-c2nc(-c3ccccc3)c(-c3ccccc3)[nH]2)cc1OC | inactive
NCc1cc2c3c(c(=O)oc2c(O)c1O)CCC3 | inactive
Cc1c(O)c(=O)ccn1CCNc1c2ccccc2nc2ccccc12 | inactive
COc1ccc(CCNC2CCN(C)CC2)cc1OC | inactive
COc1ccc(CCNc2cncc3ccccc23)cc1OC | inactive
COc1ccc(CCNC2CCN(Cc3ccccc3)CC2)cc1OC | inactive
CCC(C)C(=O)Nc1ccccc1N (centres undefined) | inactive
Cc1c(OCc2ccccc2)c(=O)ccn1CCNc1c2ccccc2nc2ccccc12 | inactive
COc1ccc(CC(=O)O)cc1OC | inactive
COc1ccc(-c2csc(-c3ccccc3)n2)cc1OC | inactive
O=C(c1ccco1)N1CCN(Cc2cc(=O)c(O)c[nH]2)CC1 | inactive
COc1ccc(CCN(C)c2ccncc2)cc1OC | inactive
COc1ccc(CCN2CCN(C)CC2)cc1OC | inactive
COc1ccc(CCNc2c3c(nc4ccccc24)CCCC3)cc1OC | inactive
COc1cccc(-c2nc(-c3ccc(OC)c(OC)c3)cs2)c1 | inactive
COc1ccc(CCN2CCc3ccccc3C2)cc1OC | inactive
COc1ccc(CCNc2ccncc2)cc1OC | inactive
COc1ccc(CCN(C)CCc2ccccc2)cc1OC | inactive
COc1ccc(-c2csc(-c3ccccc3OC)n2)cc1OC | inactive
COc1ccc(CCC(=O)O)cc1OC | inactive
O=C(c1ccco1)N1CCN(Cc2cc(=O)c(O)co2)CC1 | inactive
CCC(C)C(=O)Nc1ccccc1O (centres undefined) | inactive
COc1ccc(CCN(C)c2ccnc3ccccc23)cc1OC | inactive

The remaining lines, values ahead:

inhibition | SMILES
inactive | COc1ccc(CCCNc2c3ccccc3nc3ccccc23)cc1OC
inactive | Oc1ccc(CCCNc2c3ccccc3nc3ccccc23)cc1O
inactive | COc1ccc(CCNc2cccc3ccccc23)cc1OC
inactive | COc1ccc(CCNc2ccc3ccccc3c2)cc1OC
inactive | Oc1ccc(CCN2CCc3ccccc3C2)cc1O
inactive | CN(CCc1ccc(O)c(O)c1)c1ccncc1
inactive | COc1ccc(CCNc2c3ccccc3nc3ccccc23)cc1OC
inactive | COc1ccc(CNc2c3ccccc3nc3ccccc23)cc1OC
inactive | Oc1ccc(CCNC2CCN(Cc3ccccc3)CC2)cc1O
inactive | NCCNc1c2ccccc2nc2ccccc12
inactive | COc1cccc(CCNc2c3ccccc3nc3ccccc23)c1
inactive | Oc1ccc(CCNc2c3ccccc3nc3ccccc23)cc1
